The values that follow come from ChEMBL document CHEMBL3085663, “Hypoxia-targeting carbonic anhydrase IX inhibitors by a new series of nitroimidazole-sulfonamides/sulfamides/sulfamates” (J Med Chem, 2013).

Calls of active or inactive are those of the source. No cut-off for these calls is given here.

The test system of data set [1] is HeLa. Put plainly: Reduction in hypoxia-induced extracellular acidosis in human HeLa cells at 1 mM after 24 hrs. The format is functional, cell-based. The gist of the method:
(§1)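 Exponentially growing HT-29 or HeLa cells were cultured in DMEM with 10% FBS, under hypoxia (0.2% O₂, 5% CO₂, balance N₂) or normoxia (20% O₂, 5% CO₂). Compounds were added in medium with 1% DMSO at final 0.1 or 1 mM. Medium pH was measured before and immediately after incubation, reported as ΔpHe, as mean ± SD of at least three independent experiments.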

In data set [2] the test system is HT-29. Put plainly: Reduction in hypoxia-induced extracellular acidosis in human HT-29 cells at 1 mM after 24 hrs. The format is functional, cell-based. The gist of the method:
as §1

The target in a further data set is Carbonic anhydrase 9 (Homo sapiens, UniProt Q16790). Put plainly: Inhibition of recombinant human catalytic domain of carbonic anhydrase-9 preincubated for 15 mins by stopped-flow CO2 hydration assay.
For the next data set, the target named is Carbonic anhydrase 1 (Homo sapiens, UniProt P00915). Put plainly: Inhibition of full length human cytosolic carbonic anhydrase-1 preincubated for 15 mins by stopped-flow CO2 hydration assay.
Carbonic anhydrase 1, sequence (P00915 whole entry): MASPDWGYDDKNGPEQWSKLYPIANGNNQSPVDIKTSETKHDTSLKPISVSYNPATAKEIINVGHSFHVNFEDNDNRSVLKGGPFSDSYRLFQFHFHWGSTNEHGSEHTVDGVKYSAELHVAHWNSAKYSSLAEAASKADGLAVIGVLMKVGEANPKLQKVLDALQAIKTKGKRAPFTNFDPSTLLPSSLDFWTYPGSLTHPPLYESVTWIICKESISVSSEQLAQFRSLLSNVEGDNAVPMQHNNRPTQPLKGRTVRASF
Another data set deals with Carbonic anhydrase 2 (Homo sapiens, UniProt P00918). Put plainly: Inhibition of full length human cytosolic carbonic anhydrase-2 preincubated for 15 mins by stopped-flow CO2 hydration assay.
Another data set deals with Carbonic anhydrase 12 (Homo sapiens, UniProt O43570). Put plainly: Inhibition of recombinant human catalytic domain of carbonic anhydrase-12 preincubated for 15 mins by stopped-flow CO2 hydration assay.
Carbonic anhydrase 12, sequence (O43570 whole entry, the tested form may be a part): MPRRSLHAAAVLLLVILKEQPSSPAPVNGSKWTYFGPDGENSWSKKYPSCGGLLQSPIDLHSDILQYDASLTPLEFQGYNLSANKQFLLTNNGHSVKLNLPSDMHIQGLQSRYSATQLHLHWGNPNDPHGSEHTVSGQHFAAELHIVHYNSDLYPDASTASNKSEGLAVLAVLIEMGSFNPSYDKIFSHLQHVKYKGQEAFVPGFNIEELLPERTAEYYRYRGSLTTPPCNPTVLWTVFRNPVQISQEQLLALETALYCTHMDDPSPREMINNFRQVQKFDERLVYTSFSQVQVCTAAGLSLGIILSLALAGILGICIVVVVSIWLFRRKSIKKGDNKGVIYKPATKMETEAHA
Data set [3] relates to HeLa. In words: Reduction in hypoxia-induced extracellular acidosis in human HeLa cells at 0.1 to 1 mM after 24 hrs. It is filed as functional, cell-based. The gist of the method: as §1
The test system of data set [4] is HT-29. Put plainly: Antitumor activity against human HT-29 cells xenografted in NMRI-nu mouse assessed as time to reach 4x starting volume of tumor at 5 mg/kg, iv administered on day 3 for 3 weeks (reference value: 14.07 days). The format is functional. In a few lines: (§2)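 HT-29 cells in Matrigel were injected s.c. into the lateral flank of adult NMRI-nu mice (28−32 g). Dosing started at a tumour volume of 250 mm³ and was given i.v. One arm received 10 mg/kg daily for 3 days in 0.9% NaCl with 1% DMSO via the lateral tail vein. The other arm received 5 mg/kg at day 3. The schedule was repeated over 3 weeks. Read-out was time to reach 4× starting tumour volume against vehicle.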

Data set [5] deals with Mus musculus. Put plainly: Toxicity in NMRI-nu mouse xenografted with HT-29 cells assessed as body weight loss at 5 mg/kg, iv administered on day 3 for 3 weeks. It is filed as organism-based. Further details: dose 5 mg/kg, route intravenous. To be noted: in vivo, 504 h.
Data set [6] concerns HT-29. Put plainly: Antitumor activity against human HT-29 cells xenografted in NMRI-nu mouse assessed as tumor growth inhibition at 5 mg/kg, iv administered on day 3 for 3 weeks. The format is functional, organism-based. On the set-up: dose 5 mg/kg. The gist of the method: as §2
A general note: Xenograft models place foreign cells or tissue in a host animal.

Data set [7] concerns HT-29. Put plainly: Reduction in hypoxia-induced extracellular acidosis in human HT-29 cells after 24 hrs. The format is functional, cell-based. In a few lines:
as §1

The subject of data set [8] is HeLa. Put plainly: Reduction in hypoxia-induced extracellular acidosis in human HeLa cells after 24 hrs. It is filed as functional, cell-based. The gist of the method:
as §1

For data set [9], the system named is Mus musculus. Put plainly: Toxicity in NMRI-nu mouse xenografted with HT-29 cells assessed as body weight loss at 10 mg/kg, iv administered 3 days per week for 3 weeks. The format is organism-based. Further details: dose 10 mg/kg, route intravenous. To be noted: in vivo.
For data set [10], the system named is HT-29. In words: Antitumor activity against human HT-29 cells xenografted in NMRI-nu mouse assessed as time to reach 4x starting volume of tumor at 10 mg/kg, iv administered 3 days per week for 3 weeks (reference value: 14.07 days). It is filed as functional. In a few lines:
as §2

For data set [11], the system named is HT-29. In words: Antitumor activity against human HT-29 cells xenografted in NMRI-nu mouse assessed as tumor growth inhibition at 10 mg/kg, iv administered 3 days per week for 3 weeks. Further details: dose 10 mg/kg. The format is functional, organism-based. In a few lines: as §2

As for `Cc1ncc([N+](=O)[O-])n1CCOS(N)(=O)=O`, the outcome with HeLa [1] and with HT-29 [2] was Active.
A word on the Ki: it is the equilibrium dissociation constant of an inhibitor or competing ligand from its target. `Cc1nccn1CCCNS(N)(=O)=O`: at Carbonic anhydrase 9, the Ki was 0.021 µM.
In the case of `Cc1ncc([N+](=O)[O-])n1CCNS(C)(=O)=O`, the Ki at Carbonic anhydrase 1, at Carbonic anhydrase 9, at Carbonic anhydrase 2 and on Carbonic anhydrase 12 was greater than 20 µM throughout.
Regarding `NS(=O)(=O)NCCn1ccnc1[N+](=O)[O-]`, the Ki on Carbonic anhydrase 9 is 0.041 µM.
For `Cc1ncc([N+](=O)[O-])n1CCNC(=S)NCCc1ccc(S(N)(=O)=O)cc1`, the inhibition constant (Ki) at Carbonic anhydrase 9 came out at 0.0083 µM. The outcome in the data set on HeLa [3], in the data set on HeLa [1] and with HT-29 [2] was Active.
As for `NS(=O)(=O)c1ccc(CCNC(=O)Cn2ccnc2[N+](=O)[O-])cc1`, the inhibition constant Ki at Carbonic anhydrase 9 came to 0.008 µM.
In the case of `COc1cccc2c1C(=O)c1c(O)c3c(c(O)c1C2=O)C[C@@](O)(C(=O)CO)C[C@@H]3O[C@H]1C[C@H](N)[C@H](O)[C@H](C)O1` [DOXORUBICIN], the Time in the data set with HT-29 [4] was 23.39 days. The Activity entry in the data set with Mus musculus [5] was “Non-toxic”. For the same molecule, the TGI result with HT-29 [6] was “Active”.
On to `Cc1ncc([N+](=O)[O-])n1CCNC(=S)NCc1ccc(S(N)(=O)=O)cc1`, for which, on Carbonic anhydrase 9, the Ki was determined as 0.0072 µM.
For `Cc1ncc([N+](=O)[O-])n1CCNS(N)(=O)=O` [DTP-348], the Activity entry in the data set with HT-29 [7] is “Dose-dependent effect”; in the data set on HeLa [8], “Dose-dependent effect”; in the data set on Mus musculus [9] it was “Non-toxic”. Moreover, the outcome with HeLa [1] and in the data set with HT-29 [2] was Active. Also, the Time in the data set on HT-29 [10] was determined as 25.43 days. Besides, the TGI result in the data set with HT-29 [11] is “Active”.
Take `CS(=O)(=O)NCCn1ccnc1[N+](=O)[O-]`: the Ki on Carbonic anhydrase 1, on Carbonic anhydrase 9, at Carbonic anhydrase 2 and at Carbonic anhydrase 12 was greater than 20 µM each time.
`Cc1ncc([N+](=O)[O-])n1CCNC(=S)Nc1ccc(S(N)(=O)=O)cc1`: the inhibitory constant (Ki) at Carbonic anhydrase 9 was 0.0073 µM. For the same molecule, the result with HeLa [1] and in the data set on HT-29 [2] was Active.
